From ChEMBL document CHEMBL1128440 (J Med Chem, 1995)

Tests used:
Conditions in all cases: in vivo
Rattus norvegicus [1] = species on record: Rattus norvegicus; assay: Tissue biodistribution into estrogen-primed immature female rat fat at 1 hr blocked time interval; format: ADME, organism-based, Adipose tissue
How it was run: (§1)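 Immature female Sprague-Dawley rats (25 days old, ≈50 g, five per time point) primed with estradiol, 5 μg sc daily for 2 days in 50% ethanol/sunflower seed oil, used 24 h after the last injection. The 18F-labeled ligand was given iv by tail vein in 10% ethanol/saline. Decapitated at 1 or 3 h; blood and organs weighed and gamma-counted. Reported as %ID/g ± SD, n = 5.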

Rattus norvegicus [2] = species on record: Rattus norvegicus; assay: Tissue biodistribution into estrogen-primed immature female rat kidney at 1 hr low time interval; format: ADME, organism-based; how it was run: as §1
Rattus norvegicus [3] = species on record: Rattus norvegicus; assay: Tissue biodistribution into estrogen-primed immature female rat uterus/muscle at 1 hr time interval; format: ADME, organism-based
Rattus norvegicus [4] = species on record: Rattus norvegicus; assay: Tissue biodistribution into estrogen-primed immature female rat uterus/muscle at 3 hr time interval; format: ADME, organism-based
Rattus norvegicus [5] = species on record: Rattus norvegicus; assay: Tissue biodistribution into estrogen-primed immature female rat fat at 1 hr low time interval; format: ADME, organism-based, Adipose tissue; how it was run: as §1
Rattus norvegicus [6] = species on record: Rattus norvegicus; assay: Tissue biodistribution into estrogen-primed immature female rat bone at 1 hr time interval; format: ADME, organism-based, Bone element; how it was run: as §1
Rattus norvegicus [7] = species on record: Rattus norvegicus; assay: Tissue biodistribution into estrogen-primed immature female rat muscle at 3 hr time interval; format: ADME, organism-based; how it was run: as §1
Rattus norvegicus [8] = species on record: Rattus norvegicus; assay: Tissue biodistribution into estrogen-primed immature female rat uterus at 1 hr blocked time interval; format: ADME, organism-based; how it was run: as §1
Rattus norvegicus [9] = species on record: Rattus norvegicus; assay: Tissue biodistribution into estrogen-primed immature female rat brain at 1 hr blocked time interval; format: ADME, organism-based; how it was run: as §1
Rattus norvegicus [10] = species on record: Rattus norvegicus; assay: Tissue biodistribution into estrogen-primed immature female rat brain at 1 hr low time interval; format: ADME, organism-based; how it was run: as §1
Rattus norvegicus [11] = species on record: Rattus norvegicus; assay: Tissue biodistribution into estrogen-primed immature female rat uterus/blood at 1 hr blocked time interval; format: ADME, organism-based; how it was run: as §1
Rattus norvegicus [12] = species on record: Rattus norvegicus; assay: Tissue biodistribution into estrogen-primed immature female rat uterus/muscle at 1 hr blocked time interval; format: ADME, organism-based; how it was run: as §1
Rattus norvegicus [13] = species on record: Rattus norvegicus; assay: Tissue biodistribution into estrogen-primed immature female rat liver at 1 hr time interval; format: ADME, organism-based; how it was run: as §1
Rattus norvegicus [14] = species on record: Rattus norvegicus; assay: Tissue biodistribution into estrogen-primed immature female rat lung at 1 hr low time interval; format: ADME, organism-based; how it was run: as §1
Rattus norvegicus [15] = species on record: Rattus norvegicus; assay: Tissue biodistribution into estrogen-primed immature female rat ovaries at 1 hr low time interval; format: ADME, organism-based, Female gonad; how it was run: as §1
Rattus norvegicus [16] = species on record: Rattus norvegicus; assay: Tissue biodistribution into estrogen-primed immature female rat uterus/blood at 1 hr time interval; format: ADME, organism-based; how it was run: as §1
Rattus norvegicus [17] = species on record: Rattus norvegicus; assay: Tissue biodistribution into estrogen-primed immature female rat uterus/muscle at 1 hr low time interval; format: ADME, organism-based; how it was run: as §1
Rattus norvegicus [18] = species on record: Rattus norvegicus; assay: Tissue biodistribution into estrogen-primed immature female rat ovaries at 1 hr time interval; format: ADME, organism-based, Female gonad; how it was run: as §1
Rattus norvegicus [19] = species on record: Rattus norvegicus; assay: Tissue biodistribution into estrogen-primed immature female rat bone at 3 hr time interval; format: ADME, organism-based, Bone element; how it was run: as §1
Rattus norvegicus [20] = species on record: Rattus norvegicus; assay: Tissue biodistribution into estrogen-primed immature female rat brain at 3 hr time interval; format: ADME, organism-based; how it was run: as §1
Rattus norvegicus [21] = species on record: Rattus norvegicus; assay: Tissue biodistribution into estrogen-primed immature female rat fat at 3 hr time interval; format: ADME, organism-based, Adipose tissue; how it was run: as §1
Rattus norvegicus [22] = species on record: Rattus norvegicus; assay: Tissue biodistribution into estrogen-primed immature female rat liver at 1 hr low time interval; format: ADME, organism-based; how it was run: as §1
Rattus norvegicus [23] = species on record: Rattus norvegicus; assay: Tissue biodistribution into estrogen-primed immature female rat liver at 3 hr time interval; format: ADME, organism-based; how it was run: as §1
Rattus norvegicus [24] = species on record: Rattus norvegicus; assay: Tissue biodistribution into estrogen-primed immature female rat kidney at 3 hr time interval; format: ADME, organism-based; how it was run: as §1
Rattus norvegicus [25] = species on record: Rattus norvegicus; assay: Tissue biodistribution into estrogen-primed immature female rat uterus/blood at 1 hr low time interval; format: ADME, organism-based; how it was run: as §1
Rattus norvegicus [26] = species on record: Rattus norvegicus; assay: Tissue biodistribution into estrogen-primed immature female rat blood at 1 hr blocked time interval; format: ADME, organism-based; how it was run: as §1

- Injected dose/g (Rattus norvegicus [1]): 2.4%
- Injected dose/g (Rattus norvegicus [2]): 1.14%
- Uterus to muscle uptake ratio (Rattus norvegicus [3]): 11.63%
- ratio (Rattus norvegicus [4]): 32.2
- Injected dose/g (Rattus norvegicus [5]): 2.15%
- Injected dose/g (Rattus norvegicus [6]): 1.11%
- Injected dose/g (Rattus norvegicus [7]): 0.26%
- Injected dose/g (Rattus norvegicus [8]): 1.68%
- Injected dose/g (Rattus norvegicus [9]): 0.49%
- Injected dose/g (Rattus norvegicus [10]): 0.4%
- uterus/blood ratio (Rattus norvegicus [11]): 3.68
- uterus/muscle ratio (Rattus norvegicus [12]): 2.34
- Injected dose/g (Rattus norvegicus [13]): 2.4%
- Injected dose/g (Rattus norvegicus [14]): 1.51%
- Injected dose/g (Rattus norvegicus [15]): 2.13%
- Uterus to blood concentration ratio (Rattus norvegicus [16]): 18.18%
- Injected dose/g (Rattus norvegicus [17]): 12.85%
- Injected dose/g (Rattus norvegicus [18]): 2.76%
- Injected dose/g (Rattus norvegicus [19]): 1.3%
- Injected dose/g (Rattus norvegicus [20]): 0.18%
- Injected dose/g (Rattus norvegicus [21]): 2.36%
- Injected dose/g (Rattus norvegicus [22]): 1.81%
- Injected dose/g (Rattus norvegicus [23]): 1.65%
- Injected dose/g (Rattus norvegicus [24]): 0.73%
- Injected dose/g (Rattus norvegicus [25]): 14.95%
- Injected dose/g (Rattus norvegicus [26]): 0.46%
SMILES: C[C@]12CCC3C(CCC4=CC(=O)CC[C@@H]43)C1C[C@H]1OC(c3ccco3)O[C@]12C(=O)CF (stereo partly specified)
